Source: PubChem BioAssay
Most compounds without a hit are left out; they make up all but 3.5% or so of the library.
MrgX1 antag – human MrgX1 receptor antagonism, primary screen; 1.3% of 310,000 active; AID 588676; MRGX1-HEK293 calcium flux, Fluo-4, BAM8-22 antagonism; hits give low values; B-score at 10 µM; Q96LB2;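 active = calcium-response B-score plate-corrected more than 3 library SD below zero, starting fluorescence within 5 deviations, no agonist response on first addition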;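 note: peak minus trough fluorescence over baseline after final BAM8-22 challenge near maximal dose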
Target sequence (Q96LB2 whole entry, looked up): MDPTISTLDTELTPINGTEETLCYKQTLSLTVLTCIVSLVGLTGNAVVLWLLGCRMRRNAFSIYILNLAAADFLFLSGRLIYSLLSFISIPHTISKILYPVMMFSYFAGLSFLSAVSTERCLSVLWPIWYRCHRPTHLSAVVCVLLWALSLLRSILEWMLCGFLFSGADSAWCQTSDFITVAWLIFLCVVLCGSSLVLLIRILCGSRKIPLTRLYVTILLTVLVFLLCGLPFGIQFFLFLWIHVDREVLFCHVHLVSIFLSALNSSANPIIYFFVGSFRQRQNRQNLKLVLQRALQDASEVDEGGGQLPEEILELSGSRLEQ
RGS4 block – inhibitors of human RGS4; HEK293 M3R/RGS4 inducible, Fluo-4 calcium flux; hits give high values; triggered by carbachol at its EC20; 0.45% of 310,000 active; P49798; B-score at 10 µM;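 active = B-score, a plate-corrected calcium signal, over three deviations above library mean, with baseline fluorescence within five deviations of library mean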;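 note: RGS4 expression induced by doxycycline in cells with stable M3 receptor; B-score is computed from the integrated fluorescence ratio over baseline after carbachol; higher B-score means a larger calcium signal and so more RGS4 inhibition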
Target sequence (P49798 whole entry, looked up): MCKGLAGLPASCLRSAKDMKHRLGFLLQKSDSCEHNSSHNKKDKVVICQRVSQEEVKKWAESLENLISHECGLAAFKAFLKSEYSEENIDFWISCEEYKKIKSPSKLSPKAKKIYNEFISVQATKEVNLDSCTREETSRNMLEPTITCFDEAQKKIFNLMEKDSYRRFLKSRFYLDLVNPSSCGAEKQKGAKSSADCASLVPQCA
MrgX1 PAM – human MrgX1 positive allosteric modulation, primary screen; B-score at 10 µM; Q96LB2; MrgX1-HEK293, Fluo-4 calcium flux, FDSS; hits give high values; 0.63% of 310,000 active;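 active = plate-corrected calcium response at least 3 library SD above typical, normal starting fluorescence, not activating the receptor alone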;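 note: compound read alongside a low EC10 to EC30 dose of BAM8-22 agonist; peak minus trough fluorescence over baseline measured at the second addition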
RGS4 pot – RGS4 potentiation or activation. HEK293 M3R/inducible RGS4, carbachol calcium flux Fluo4; hits give low values. B-score at 10 µM. 0.92% of 310,000 active. AID 463111;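 active = B-score of the integrated calcium signal more than 4 SD below the library mean, with starting fluorescence not abnormally high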;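 note: negative B-score means reduced calcium response which marks RGS4 activation or potentiation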
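Detection: kinetic calcium fluorescence imaging with Fluo4-AM dye, 2 µM / Material: HEK293 cells with stable M3R and inducible RGS4 / Schedule: recording 10 s baseline at 1 Hz, 100 s post-agonist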
MrgX1 agonist – agonists of human MrgX1 receptor; B-score at 10 µM; MrgX1-HEK293 cells, Fluo-4 calcium fluorescence, agonist mode; hits give high values; 0.44% of 310,000 active; Q96LB2;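 active = calcium response B-score plate-corrected fluorescence ratio at least 3 library SD, with starting fluorescence B-score inside 5 SD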
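Test system: HEK293 cells stably expressing human MrgX1 receptor; amount: 15,000 cells per well; doses: compound delivered in addition one of three; times: overnight plating before 1 h dye loading; detection: Fluo-4 NW calcium-flux fluorescence, kinetic read; read-out basis: B-scored fluorescence response ratio; controls: positive and negative controls per plate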
RGS4 block valid – validation of RGS4 inhibitors. 65% of 1,700 active. calcium response, % at 10 µM. shares compounds with RGS4 block. HEK293 M3R/RGS4, carbachol calcium Fluo-4 fluorescence; carbachol added at its EC20; 0 = buffer wells, 100 = carbachol control;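 active = duplicate-averaged calcium response above the buffer-only control mean plus 5 SD of those controls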;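 note: integrated fluorescence ratio F max minus min over baseline F0; higher response in RGS4-induced cells means RGS4 inhibition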
RGS4 uninduced – counter-screen for RGS4 inhibitors: effect in non-induced cells | shares compounds with RGS4 block | HEK293 M3R non-induced, carbachol calcium Fluo-4; submaximal (EC20) carbachol stimulus; buffer wells 0%, carbachol control wells 100% | activity (percent), % at 10 µM | 20% of 1,900 active | AID 493000; call rule not given here;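 note: RGS4 induction absent so cells express M3R without RGS4; higher means more calcium signal and flags a non-specific hit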
M3R basal Ca ctr – second counter-screen for RGS4 inhibitors: non-induced cells without carbachol; HEK293 M3R/RGS4 non-induced, Fluo-4 calcium, no carbachol; normalised: buffer wells 0%, carbachol wells 100%; calcium response (agonist-mode artifact), % at 10 µM; shares compounds with RGS4 block; 22% of 1,900 active;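 active = duplicate-averaged calcium rise in uninduced cells above buffer wells' mean plus 5 SD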
Each line names hits and unclear results; the compound was inactive in the other large screens (follow-up assays come after a bar, where shown).

CCc1cc(-c2[nH]ncc2-c2ccc3c(c2)OCO3)c(O)cc1O	none
Cc1nn(CC(=O)N2CCOCC2)c(=O)c2ccccc12	none
CCOC(=O)C(=CNc1ccc(Oc2cncc(Cl)c2)nc1)C(=O)OCC	none
CCc1cccc(NC(=O)C2CCN(S(=O)(=O)c3ccc4[nH]c(=O)ccc4c3)CC2)c1	none
O=C(NCC1CCCCC1)c1cccnc1Cl	none
c1ccc(Nc2nc(N3CCCCC3)nc(N3CCNCC3)n2)cc1	none | RGS4 block valid inactive | RGS4 uninduced inactive | M3R basal Ca ctr 15.5%
CN(C(=O)COC(=O)c1ccc2c(c1)OCO2)c1c(N)n(Cc2ccccc2)c(=O)[nH]c1=O	none
CN(CC(=O)N1CCOCC1)S(=O)(=O)c1ccc2ccccc2c1	none
O=c1ccc(-c2ccc(S(=O)(=O)N3CCN(c4cccc(Cl)c4)CC3)o2)n[nH]1	none
COc1ccccc1-c1c(-c2ccc(O)cc2O)n[nH]c1C(F)(F)F	RGS4 block 10.8 | RGS4 block valid 39.5% | RGS4 uninduced 33.0% | M3R basal Ca ctr inactive
Clc1ccc(Sc2cc(N3CCOCC3)nc(-c3ccccc3)n2)cc1	RGS4 block 7.7 | RGS4 block valid 14% | RGS4 uninduced inactive | M3R basal Ca ctr inactive
O=C(CN1CCN(Cc2ccccc2)CC1)NC(=O)NC1CCCCC1	none
Cc1nn(C2CCS(=O)(=O)C2)c(Cl)c1/C=C/C(=O)OCC(=O)c1cc(C)n(-c2ccc(F)cc2)c1C (stereo not given)	none
CC(C)[C@H](NC(=O)OC(C)(C)C)c1nnc(SCC(=O)Nc2ccc(Br)cc2)o1	none
O=c1cc(-c2ccccc2Cl)oc2c([N+](=O)[O-])c(O)cc(O)c12	RGS4 block 10.2 | RGS4 block valid 32.5% | RGS4 uninduced 52.0% | M3R basal Ca ctr inactive
C[C@@H]1NC(=O)c2cc([N+](=O)[O-])cc(I)c2OCC[C@@H](C(=O)NC(CC(=O)O)C(N)=O)NC(=O)[C@H](CCC(=O)O)NC1=O (stereo not given in full)	none (no result: RGS4 block, RGS4 pot)
C=CCn1c(=O)c(C(=O)NCCNCC)c(O)c2ccccc21	none
CON(C)c1nc(C2CCCCC2)c2cc(C)ccc2n1	none
O=C(O)C1=NOC(CNc2ncc(C(F)(F)F)cc2Cl)C1 (stereo not given)	RGS4 block 5.01 | RGS4 block valid 5.0% | RGS4 uninduced 48.5% | M3R basal Ca ctr inactive
Cc1ccc(-c2csc(NC(=O)CSc3nc(C)cc(=O)[nH]3)n2)cc1	RGS4 block 13 | RGS4 block valid 12% | RGS4 uninduced inactive | M3R basal Ca ctr inactive
CC(=O)CCS(=O)(=O)c1ccc(Oc2ccc(S(=O)(=O)CCC(C)=O)cc2)cc1	RGS4 block 5.2 | RGS4 block valid 22% | RGS4 uninduced inactive | M3R basal Ca ctr inactive
CCOC(=O)C1=NN(C(=O)Cc2ccccc2)C(O)(c2ccc(Cl)cc2)C1 (stereo not given)	none
CC(C)c1ccc(/C=C/c2[nH]c(=O)[nH]c(=O)c2[N+](=O)[O-])cc1	none
COc1cc(NC(=O)c2cccs2)c(OC)cc1NC(=O)CCC(=O)Nc1ccc(C)cc1	none
CC1(C)OC(=O)C(=CNCCc2ccc(O)cc2)C(=O)O1	RGS4 block 5.66 | RGS4 block valid inactive | RGS4 uninduced inactive | M3R basal Ca ctr inactive
COc1ccc(OC)c(-c2nc3cc4ccccc4cc3nc2-c2ccccc2)c1	RGS4 block 6.8 | RGS4 block valid 14% | RGS4 uninduced inactive | M3R basal Ca ctr 94%
CCn1nc(C)cc1C(=O)n1nc(C)c(Sc2ncccn2)c1C	none
Cc1nn(-c2ccccc2)c(C)c1/C=N/NC(=O)CSc1nc2ccccc2c(=O)n1-c1ccc(Br)cc1	none
CCCCC1=CC2=C(c3ccco3)C(=O)C(C)(OC(=O)c3ccc(OC)cc3)C(=O)C2=CN1CC1CC1 (stereo not given)	none | RGS4 block valid inactive | RGS4 uninduced inactive | M3R basal Ca ctr inactive
CN(C(=O)c1ccc2c(c1)SC1=NS(=O)(=O)CCN12)C(c1ccccc1)c1ccccc1	none
CC(=O)C1=C(C)NC(=S)NC1c1cccc([N+](=O)[O-])c1 (stereo not given)	MrgX1 PAM 6.5 | RGS4 uninduced inactive | M3R basal Ca ctr inactive
Cc1sc(NC(=O)CSC2=NCCS2)nc1-c1ccccc1	none
CNc1nc(NN)nc(Nc2ccccc2)n1	none
CN(C)c1cccc(C(=O)NNC(=O)NC2CCCCC2)c1	none
Cc1ccc(-n2nc3c(=O)n(CC(=O)NCCc4cccs4)nc(C)c3c2C)cc1	none | RGS4 block valid inactive | RGS4 uninduced inactive | M3R basal Ca ctr inactive
Cc1sc2ncn(CC(=O)NCCCN3CC(C)CC(C)C3)c(=O)c2c1S(=O)(=O)N1CC(C)CC(C)C1 (stereo not given)	none
CC1CC1C(=O)Nc1nc2ccc(S(C)(=O)=O)cc2s1 (stereo not given)	RGS4 block 6.1 | RGS4 block valid inactive | RGS4 uninduced inactive | M3R basal Ca ctr inactive
O=C(Cn1c(=O)oc2ccccc21)NCC1COc2ccccc2O1 (stereo not given)	none
Cc1cccn2cc(-c3c[nH]c4ccccc34)nc12	none
Cc1cc(-c2ccco2)n2c(nc3ccccc32)c1C#N	none
CCCC(C(=O)Nc1cccc(S(=O)(=O)N2CCCC2)c1)c1ccccc1 (stereo not given)	none
Oc1c(Br)cc(Br)cc1C=Nc1ccc2c(c1)OCCO2	RGS4 block 5.83 | RGS4 block valid inactive | RGS4 uninduced inactive | M3R basal Ca ctr 74.5%
CCOc1ccc2cc(/C=C/C(=O)c3ccco3)c(Cl)nc2c1	none | RGS4 block valid inactive | RGS4 uninduced inactive | M3R basal Ca ctr 40%
CN1CCN(CCOc2ccc(-c3ccccc3)cc2)CC1	none
O=C(Nc1ccc2c(c1)OCO2)Nc1ccc2c(c1)OCO2	none
